Test results as given in ChEMBL document CHEMBL1140921, “Discovery of novel Myc-Max heterodimer disruptors with a three-dimensional pharmacophore model” (J Med Chem, 2009).
Activity calls are given as the source filed them. The calls are words filed in the database; no cut-off is given here.

Assays:
[1] = Inhibition of 6-His tagged recombinant c-Myc353-437 gene binding to Max(S) protein assessed as disruption of heterodimer formation by circular dichroism assay
In short: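 Circular dichroism on equimolar c-Myc and Max (1.5 µM each), with helical content read as ellipticity at 222 nm. Compounds were screened at 200 µM (average of three independent trials), then titrated over a concentration range. The fitted Kcomp was multiplied by the independently determined c-Myc–Max dissociation constant to estimate affinity for c-Myc monomer. Triplicate.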

HL-60 = assay: Cytotoxicity against human HL60 cells by MTS assay; assay type: functional, cell-based
In short: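 HL60 cell growth dose-response profiles; IC50 calculated from the profile on day 5 after compound addition.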

[2] = Cytotoxicity against rat c-Myc knockout KO-HMG cells overexpressing HMGA1b by MTS assay; assay type: cell-based

SMILES	IC50 [1] [µM]	IC50 (HL-60) [µM]	also measured
CCc1ccc(/C=C2\SC(=S)NC2=O)cc1	49	35	–
O=C1NC(=S)S/C1=C\c1ccc(O)cc1	–	–	Activity [1]: inactive
CCCN1C(=O)/C(=C/c2ccc(CC)cc2)SC1=S	4.6	–	–
CN(C)c1ccc(/C=C2\SC(=S)NC2=O)cc1	–	–	Activity [1]: inactive
O=C1NC(=S)S/C1=C\c1ccc(Cl)cc1	41	–	–
O=C1NC(=S)S/C1=C\c1ccc(O)c(O)c1	23	–	–
CCCCOC(=O)CCN1C(=O)/C(=C/c2ccc(CC)cc2)SC1=S	10	–	–
CCc1ccc(OCC(=O)Nc2ccc(C)cc2Br)cc1	–	23	IC50 [2]: > 55 µM
CC(C)c1ccc(/C=C2\SC(=S)NC2=O)cc1	38	–	–
Cc1ccc(C)c(OCN2Cc3ccccc3C2C=O)c1 (stereo not drawn)	–	15	IC50 [2]: > 35 µM
